Reference: ChEMBL document CHEMBL1124097, “9-(2-Fluorobenzyl)-6-(alkylamino)-9H-purines. A new class of anticonvulsant agents” (1988)

Assays:
Type in all cases: functional
Rattus norvegicus [1] = test: Anticonvulsant activity against maximal electroshock-induced seizures in rats after intraperitoneal administration.; conditions: ip
Procedure, shortened: (§1)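 Male Sprague-Dawley rats were protected against maximal electroshock-induced seizures. The ED50 is the dose that protects 50% of animals from the hind-limb extensor component, calculated by the method of Miller. For ED50s given with standard error, at least 12 animals per dose level and four doses per compound were used. Otherwise, three doses with six animals per point were used.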

Rattus norvegicus [2] = test: Anticonvulsant activity against maximal electroshock-induced seizures in rats after oral administration; procedure, shortened: as §1
Rattus norvegicus [3] = test: Anticonvulsant activity against maximal electroshock-induced seizures in rats after ip administration at 25 mg/kg (compared to standard); conditions: route intraperitoneal

Compound | ED50 (Rattus norvegicus [1]) [mg/kg] | ED50 (Rattus norvegicus [2]) [mg/kg] | inhibition in vivo at 25 mg/kg (Rattus norvegicus [3]) [%]
CNc1ncnc2c1ncn2Cc1ccccc1Cl | 6.2 | 12.5 | –
CNc1ncnc2c1ncn2Cc1ccccc1C | 10 | 25 | –
CN(C)c1ncnc2c1ncn2Cc1ccccc1 | 6 | 12 | –
CNc1ncnc2c1ncn2Cc1c(F)cccc1Cl | 12.5 | – | –
CN(C)c1ncnc2c1ncn2Cc1c(F)cccc1Cl | 5 | 10 | –
CNc1ncnc2c1ncn2Cc1cccc(OCc2ccccc2)c1 | – | – | 17
CNc1ncnc2c1ncn2Cc1ccc(F)cc1F | 20 | – | –
CNc1ncnc2c1ncn2Cc1cccc(F)c1F | 18 | > 50 | –
CNc1ncnc2c1ncn2Cc1ccccc1C(F)(F)F | 20 | – | –
Fc1ccccc1Cn1cnc2c(NC3CCC3)ncnc21 | 33 | – | –
CNc1ncnc2c1ncn2Cc1ccc(N)cc1 | 25 | – | –
Fc1ccccc1Cn1cnc2c(N3CCCC3)ncnc21 | 12.5 | 35 | –
CC(C)(C)Nc1ncnc2c1ncn2Cc1ccccc1F | > 50 | – | –
CNc1ncnc2c1ncn2Cc1c(F)cccc1F | – | 2.7 | –
CNc1ncnc2c1ncn2Cc1cccc(O)c1 | – | – | 0
Nc1ncnc2c1ncn2Cc1ccccc1F | 4.5 | 12 | –
CNc1ncnc2c1ncn2Cc1ccc([N+](=O)[O-])cc1 | – | – | 0
CN(C=O)c1ncnc2c1ncn2Cc1ccccc1F | 11 | 25 | –
CNc1ncnc2c1ncn2Cc1ccc(F)cc1 | – | – | 33
CNc1ncnc2c1ncn2Cc1cccc(F)c1 | 7 | – | –
CNc1ncnc2c1ncn2Cc1ccccc1 | 5 | 12 | –
Fc1ccccc1Cn1cnc2c(N3CCC3)ncnc21 | > 50 | – | –
O=C1NC(=O)C(c2ccccc2)(c2ccccc2)N1 [PHENYTOIN] | 9.6 | – | –
